Our source for the Selectivity index, IC50 and CC50 values is ChEMBL document CHEMBL1139509, “Design, synthesis, and antipicornavirus activity of 1-[5-(4-arylphenoxy)alkyl]-3-pyridin-4-ylimidazolidin-2-one derivatives” (J Med Chem, 2005).

For data set [1], the system named is Enterovirus. The data set is described as follows: Ratio of CC50 to that of IC50 against human enterovirus EV71-2231 strain. Format: functional, Enterovirus A71.
Data set [2] relates to Enterovirus. The data set is described as follows: Ratio of CC50 to that of IC50 against human enterovirus EV71-4643 strain. Format: functional, Enterovirus A71.
For data set [3], the system named is Enterovirus. The data set can be described thus: In vitro inhibitory concentration against human enterovirus EV71-4643 strain. Type of data set: functional, organism-based, Enterovirus A71. The gist of the method: (§1)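 CPE-inhibition (neutralization) assay on RD cells seeded at 3 × 10⁵ cells/mL in DMEM/10% FBS and grown 24-30 h to about 90% confluency. Virus (100 TCID50) was mixed with graded compound concentrations and adsorbed 1 h at 37 °C. Cells were overlaid with DMEM, 5% FBS and 2% DMSO, incubated 64 h at 37 °C, then glutaraldehyde-fixed and crystal violet-stained, with A570 read-out. IC50 is 50% CPE reduction versus virus control. Triplicate, at least twice.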

A short description of data set [4]: Cytotoxicity against human rhabdomyosarcoma cells. Type of data set: cell-based. An outline of the steps: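 RD (rhabdomyosarcoma) cells were exposed to test compounds at various concentrations for 96 h at 37 °C. Viable cells were counted by trypan blue staining. CC50 is the concentration that reduces viability to 50% of the untreated control culture. Triplicate, run at least twice.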

The subject of data set [5] is Enterovirus. The data set can be described thus: In vitro inhibitory concentration against human enterovirus EV71-2231 strain. Format: functional, organism-based, Enterovirus A71. The gist of the method:
as §1

Consider `CCCc1nc(-c2ccc(OCCC(C)CCN3CCN(c4ccncc4)C3=O)cc2)no1` (configuration not stated), for which the Selectivity index was more than 227 in the data set with Enterovirus [1] and more than 657 in the data set on Enterovirus [2]. Moreover, the IC50 stood at 0.019 µM with Enterovirus [3] and 0.055 µM in the data set on Enterovirus [5]. Further, the CC50 in data set [4] was more than 12.5 µM.
As to `CC(C)(CCCN1CCN(c2ccncc2)C1=O)COc1ccc(-c2ccc(Cl)cc2)cc1`, the IC50 in the data set with Enterovirus [3] is 0.13 µM; in the data set with Enterovirus [5], more than 25 µM. The compound further returned a CC50 in data set [4] of more than 25 µM.
Turning to `O=C1N(CCC(CCOc2ccc(-c3ccc(Cl)cc3)cc2)Cc2ccccc2)CCN1c1ccncc1` (configuration not stated), the IC50 in the data set on Enterovirus [3] and with Enterovirus [5] was more than 10 µM each time. The CC50 in data set [4] is more than 10 µM.
In the case of `Cc1nc(-c2ccc(OCCC(C)CCN3CCN(c4ccncc4)C3=O)cc2)no1` (configuration not stated), the Selectivity index was more than 625 in the data set on Enterovirus [1] and more than 6944 with Enterovirus [2]. Moreover, the half-maximal inhibitory concentration (IC50) with Enterovirus [3] amounted to 0.0009 µM; in the data set on Enterovirus [5], 0.01 µM. This compound also returned a CC50 in data set [4] of more than 6.25 µM.
Take `CN(CCOc1ccc(-c2ccc(Cl)cc2)cc1)CCN1CCN(c2ccncc2)C1=O`: the values for the IC50 with Enterovirus [3] and in the data set on Enterovirus [5] were 0.4 µM and 1.18 µM, respectively. The CC50 in data set [4] is 25 µM.
Turning to `CC(CCCCN1CCN(c2ccncc2)C1=O)Oc1ccc(-c2ccc(Cl)cc2)cc1` (configuration not stated), the IC50 in the data set with Enterovirus [3] was found to be 0.053 µM; in the data set with Enterovirus [5], 0.6 µM. This compound also gave a CC50 in data set [4] of more than 12.5 µM.
Consider `CC(CCCCOc1ccc(-c2ccc(Cl)cc2)cc1)N1CCN(c2ccncc2)C1=O` (configuration not stated), for which the values for the IC50 in the data set with Enterovirus [3] and in the data set on Enterovirus [5] were 0.036 µM and 0.23 µM, respectively. Also, the midpoint of cytotoxicity in data set [4], the CC50, lay at 12.5 µM.
On the same counts, the results for `CCC(CCOc1ccc(-c2ccc(Cl)cc2)cc1)CCN1CCN(c2ccncc2)C1=O` (configuration not stated) are 0.17 µM, 0.6 µM and more than 25 µM.
On the same counts, the results for `O=C1N(CCN(CCOc2ccc(-c3ccc(Cl)cc3)cc2)Cc2ccccc2)CCN1c1ccncc1` are more than 5 µM, more than 5 µM and more than 5 µM.
For `CCCC(CCOc1ccc(-c2ccc(Cl)cc2)cc1)CCN1CCN(c2ccncc2)C1=O` (configuration not stated), the IC50 is 0.96 µM with Enterovirus [3] and more than 25 µM in the data set on Enterovirus [5]. This compound yielded a CC50 in data set [4] of more than 25 µM.
On to `CC(CCCOc1ccc(-c2ccc(Cl)cc2)cc1)CN1CCN(c2ccncc2)C1=O` (configuration not stated), for which the IC50 is 0.005 µM in the data set on Enterovirus [3] and 0.02 µM in the data set on Enterovirus [5]. In data set [4], this compound came in with a CC50 of more than 25 µM.
Consider `O=C1N(CCC(CCOc2ccc(-c3ccc(Cl)cc3)cc2)C(F)(F)F)CCN1c1ccncc1` (configuration not stated), for which the IC50 in the data set on Enterovirus [3] was 0.74 µM; in the data set on Enterovirus [5], 2.54 µM. This compound also gave a CC50 in data set [4] of more than 12.5 µM.
On the same counts, the results for `Cc1cc(COc2ccc(-c3ccc(Cl)cc3)cc2)cc(CN2CCN(c3ccncc3)C2=O)c1` are 22.9 µM, more than 25 µM and more than 25 µM.
In the case of `O=C1N(CCC2(CCOc3ccc(-c4ccc(Cl)cc4)cc3)CCCCC2)CCN1c1ccncc1`, the IC50 with Enterovirus [3] and in the data set with Enterovirus [5] was more than 25 µM in each case. The CC50 in data set [4] was more than 25 µM.
Turning to `O=C1N(CCN(CCOc2ccc(-c3ccc(Cl)cc3)cc2)Cc2ccc(Cl)cc2)CCN1c1ccncc1`, the IC50 in the data set with Enterovirus [3] and in the data set with Enterovirus [5] was more than 25 µM throughout. Moreover, the CC50 in data set [4] is more than 25 µM.
On to `O=C1N(Cc2cccc(COc3ccc(-c4ccc(Cl)cc4)cc3)n2)CCN1c1ccncc1`, for which the IC50 with Enterovirus [3] and with Enterovirus [5] was more than 25 µM in each case. The compound further had a CC50 in data set [4] of more than 25 µM.

For orientation: IC50 means the concentration at which inhibition is half-maximal. A low value points to greater potency in that assay. In general, CC50 refers to the concentration at which the toxic effect on the cells reaches its halfway point. Low values mean harm at low concentration, high ones better tolerance by the cells.
